Experiments:
[1] = tested on: nonsmall cell lung cancer cells (A549); experiment: MTT cytotoxicity assay, A549; format: cell-based; details: for IC50 A549: MTT assay, 72 h incubation, mean ± SD of three independent experiments; for IC50: Homo sapiens, A549, 72 h, read-out: IC50 A549
How it was run: (§1)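 Cells kept in DMEM with 10% FBS and 1% penicillin-streptomycin at 37 °C, 5% CO2. Seeding: A549 5 × 10^3, HeLa 1 × 10^3, Vero 2 × 10^3 cells/well. After 16−18 h, medium replaced with graded compound concentrations for 72 h. MTT 0.5 mg/mL for 3 h; formazan dissolved in DMSO; A570 (reference 630 nm). IC50 by nonlinear regression; doxorubicin positive control.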

HeLa cells = experiment: Apoptosis analysis; format: cell-based, human; details: both tested concentrations, Figure 4C,D
[2] = tested on: NCI-H187 cancer cell line; details: previously reported; cited from earlier work
[3] = tested on: HCT 116 colorectal cancer cells; details: cited from earlier work
[4] = tested on: human cervical carcinoma cells (HeLa); experiment: MTT cytotoxicity assay, HeLa; format: cell-based; details: 72 h incubation, mean ± SD of three independent experiments
How it was run: as §1

Vero cells = experiment: MTT cytotoxicity assay, Vero; format: cell-based; details: 72 h incubation, mean ± SD of three independent experiments
How it was run: as §1

A549 cells = experiment: Apoptosis analysis; format: cell-based; details: compared to untreated, Figure 4A,B

In the case of `O=C1C[C@@H](c2ccccc2)Oc2cc(O)cc(O)c21` [Compound 4, pinocembrin], the “IC50 A549” value [1] is given as “inactive”, the “apoptosis induction (in words)” value (HeLa cells) is given as “increased apoptotic cells in a dose-dependent manner” and the “IC50 NCI-H187” value [2] is given as “inactive”. For the same compound, the “cytotoxic activity (in words)” value [3] was “exhibit cytotoxic activity”.
For `O=C1C[C@@H](c2ccccc2)Oc2cc(O)c(Cc3ccccc3O)c(O)c21` [Compound 5, isochamanetin], the “IC50 A549” value [1] was “inactive”, the “IC50 HeLa” value [4] was “inactive” and the “IC50 Vero” value (Vero cells) was “inactive”.
With `O=C1C[C@@H](c2ccccc2)Oc2c(Cc3ccccc3O)c(O)c(Cc3ccccc3O)c(O)c21` [Compound 7, dichamanetin] the IC50 [1] was 14.9 ± 0.6 µM, the “IC50 HeLa” value [4] was “inactive” and the “apoptosis induction (in words)” value (A549 cells) was “moderate level of apoptosis”.
`COc1cccc2c1C(=O)c1c(O)c3c(c(O)c1C2=O)C[C@@](O)(C(=O)CO)C[C@@H]3O[C@H]1C[C@H](N)[C@H](O)[C@H](C)O1` [doxorubicin, reference compound] showed an IC50 [1] of 0.04 µM.

Reference: article PMC11755176 (ACS Omega, 2025)
